Values after ≈ are worked out from the molar mass of the structure shown.
Legend:
Staphylococcus aureus [1] = assay: Antibacterial activity against Staphylococcus aureus NCTC 4163 assessed as bacterial growth inhibition measured after 18 hrs by two-fold serial microdilution method; type: functional
Procedure, shortened: (§1)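 Two-fold serial broth microdilution in MH II medium following modified CLSI procedures. Compounds were dissolved in DMSO and diluted in medium to at most 1% solvent, tested from 0.03125 to 512 μg/ml. Final inoculum 10^6 CFU/ml. MIC was taken as the lowest concentration with no visible growth after 18 h at 35 °C.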

Klebsiella pneumoniae = assay: Antibacterial activity against Klebsiella pneumoniae ATCC 10031 assessed as bacterial growth inhibition measured after 18 hrs by two-fold serial microdilution method; type: functional; procedure, shortened: as §1
[2] = test system: Staphylococcus epidermidis; assay: Antibacterial activity against Staphylococcus epidermidis ATCC 12228 assessed as bacterial growth inhibition measured after 18 hrs by two-fold serial microdilution method; type: functional; procedure, shortened: as §1
[3] = test system: Mycobacterium tuberculosis; assay: Antitubercular activity against Mycobacterium tuberculosis Spec.192 assessed as inhibition of microbial growth by classical test tube method; type: functional
Procedure, shortened: (§2)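 Classical test-tube serial dilution in Youmans' modified Proskauer–Beck liquid medium with 10% bovine serum. Inoculum came from 14-day-old cultures. Compounds were given as DMSO solutions (stock 10 mg/ml), diluted geometrically in medium to 3.1–100 µg/ml, and incubated at 37 °C. MIC is the minimum concentration inhibiting growth relative to a no-compound control.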

Proteus vulgaris = assay: Antibacterial activity against Proteus vulgaris NCTC 4635 assessed as bacterial growth inhibition measured after 18 hrs by two-fold serial microdilution method; type: functional; procedure, shortened: as §1
[4] = test system: Staphylococcus epidermidis; assay: Antibacterial activity against Staphylococcus epidermidis ATCC 1457 assessed as bacterial growth inhibition measured after 18 hrs by two-fold serial microdilution method; type: functional; procedure, shortened: as §1
[5] = test system: Staphylococcus epidermidis; assay: Antibacterial activity against Staphylococcus epidermidis ATCC 35984/RP62A assessed as bacterial growth inhibition measured after 18 hrs by two-fold serial microdilution method; type: functional; procedure, shortened: as §1
Pseudomonas aeruginosa [6] = assay: Antibacterial activity against Pseudomonas aeruginosa NCTC 6749 assessed as bacterial growth inhibition measured after 18 hrs by two-fold serial microdilution method; type: functional; procedure, shortened: as §1
Escherichia coli = assay: Antibacterial activity against Escherichia coli ATCC 25922 assessed as bacterial growth inhibition measured after 18 hrs by two-fold serial microdilution method; type: functional; procedure, shortened: as §1
[7] = test system: Mycobacterium tuberculosis; assay: Antitubercular activity against Mycobacterium tuberculosis H37Rv ATCC 25618 assessed as inhibition of microbial growth by classical test tube method; type: functional; procedure, shortened: as §2
Staphylococcus aureus [8] = assay: Antibacterial activity against Staphylococcus aureus ATCC 6538 assessed as bacterial growth inhibition measured after 18 hrs by two-fold serial microdilution method; type: functional; procedure, shortened: as §1
Pseudomonas aeruginosa [9] = assay: Antibacterial activity against Pseudomonas aeruginosa PAO1 assessed as bacterial growth inhibition measured after 18 hrs by two-fold serial microdilution method; type: functional; procedure, shortened: as §1
[10] = test system: Mycolicibacterium fortuitum; assay: Antibacterial activity against Mycobacterium fortuitum assessed as inhibition of microbial growth incubated for 1 week by MABA method; type: functional; conditions: 168 h, time 1 weeks
Procedure, shortened: (§3)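 Microplate Alamar Blue assay using two-fold serial microdilution in Middlebrook 7H9 broth with 10% OADC, compounds 0.125–512 µg/ml from DMSO stocks. Inoculum came from fresh LJ culture, was adjusted to McFarland 1 and diluted 1:20. Plates were incubated 1 week at 37 °C, Alamar blue was added and plates were re-incubated 24 h. MIC was the lowest concentration preventing the blue-to-pink change. Each plate carried growth and sterile controls.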

V79 [11] = assay: Cytotoxicity against Chinese Hamster V79 cells assessed as reduction in cell viability at 100 uM measured after 72 hrs by MTT assay; type: cell-based, Cricetulus griseus; conditions: v79, 72 h
Procedure, shortened: (§4)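 MTT viability assay on cells grown in DMEM with 10% heat-inactivated FBS, penicillin/streptomycin and 20 mM HEPES at 37 °C/5% CO2. Cells were seeded at 1×10^4 per well and allowed to adhere for 24 h, then the medium was refreshed. Compounds were added at 20–140 μM for 72 h at 37 °C, followed by MTT (0.5 mg/mL in serum-free medium) for 4 h. Untreated cells served as control. IC50 is the concentration giving 50% growth inhibition versus control.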

V79 [12] = assay: Cytotoxicity against Chinese Hamster V79 cells assessed as reduction in cell viability measured after 72 hrs by MTT assay; type: cell-based; conditions: Cricetulus griseus, V79, 72 h; procedure, shortened: as §4
[13] = test system: Mycobacterium scrofulaceum; assay: Potency index, ratio of isoniazid MIC to test compound MIC for antibacterial activity against Mycobacterium scrofulaceum assessed as inhibition of microbial growth incubated for 1 week by MABA method; type: functional; conditions: time 1 weeks
[14] = test system: Mycobacterium intracellulare; assay: Antimycobacterial activity against Mycobacterium intracellulare assessed as inhibition of microbial growth incubated for 1 week by MABA method; type: functional; conditions: 168 h, time 1 weeks; procedure, shortened: as §3
[15] = test system: Mycobacterium tuberculosis; assay: Antitubercular activity against Mycobacterium tuberculosis H37Rv ATCC 25618 assessed as inhibition of microbial growth incubated for 1 week by MABA method; type: functional; conditions: H37Rv ATCC 25618, 168 h, time 1 weeks
Procedure, shortened: (§5)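 Microplate Alamar Blue assay in Middlebrook 7H9 broth with 10% OADC. Inoculum from fresh LJ culture was adjusted to McFarland 1 and diluted 1:20. DMSO stocks were two-fold serially diluted to final 0.125–512 µg/ml, with growth and sterile controls. Plates ran 1 week at 37 °C, then Alamar blue was added for 24 h. MIC is the lowest concentration preventing the blue-to-pink change.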

[16] = test system: Mycobacterium tuberculosis; assay: Antitubercular activity against Mycobacterium tuberculosis Spec.192 assessed as inhibition of microbial growth incubated for 1 week by MABA method; type: functional; conditions: Mycobacterium tuberculosis, 192, 168 h; time 1 weeks; procedure, shortened: as §5
Mycobacterium xenopi = assay: Antibacterial activity against Mycobacterium xenopi assessed as inhibition of microbial growth incubated for 1 week by MABA method; type: functional; conditions: 168 h, time 1 weeks; procedure, shortened: as §3
[17] = test system: Mycobacterium scrofulaceum; assay: Antibacterial activity against Mycobacterium scrofulaceum assessed as inhibition of microbial growth incubated for 1 week by MABA method; type: functional; conditions: 168 h, time 1 weeks; procedure, shortened: as §3
Mycobacterium avium = assay: Antimycobacterial activity against Mycobacterium avium assessed as inhibition of microbial growth incubated for 1 week by MABA method; type: functional; conditions: 168 h, time 1 weeks; procedure, shortened: as §5
HaCaT [18] = assay: Cytotoxicity against human HaCaT cells assessed as reduction in cell viability measured after 72 hrs by MTT assay; type: cell-based; procedure, shortened: as §4
HaCaT [19] = assay: Cytotoxicity against human HaCaT cells assessed as reduction in cell viability at 100 uM measured after 72 hrs by MTT assay; type: cell-based; procedure, shortened: as §4
Mycobacterium kansasii = assay: Antibacterial activity against Mycobacterium kansasii assessed as inhibition of microbial growth incubated for 1 week by MABA method; type: functional; conditions: 168 h, time 1 weeks; procedure, shortened: as §3

Row | Compound | MIC (Staphylococcus aureus [1]) | MIC (Klebsiella pneumoniae) | MIC [2] | MIC [3] | MIC (Proteus vulgaris) | MIC [4] | MIC [5] | MIC (Pseudomonas aeruginosa [6]) | MIC (Escherichia coli) | MIC [7] | MIC (Staphylococcus aureus [8]) | MIC (Pseudomonas aeruginosa [9]) | MIC [10] | Activity (V79 [11]) | IC50 (V79 [12]) | Ratio [13] | MIC [14] | MIC [15] | MIC [16] | MIC (Mycobacterium xenopi) | further results
1 | COc1ccc(NC(S)=Nc2ccc(F)cc2)cc1 | > 256 µg/mL | > 256 µg/mL | > 256 µg/mL | 100 µg/mL | > 256 µg/mL | > 256 µg/mL | > 256 µg/mL | > 256 µg/mL | > 256 µg/mL | 50 µg/mL | > 256 µg/mL | > 256 µg/mL | – | – | – | – | – | – | – | – | –
2 | COc1ccc(NC(=S)Nc2cccc(Cl)c2)cc1 | > 256 µg/mL | > 256 µg/mL | > 256 µg/mL | 100 µg/mL | > 256 µg/mL | > 256 µg/mL | > 256 µg/mL | > 256 µg/mL | > 256 µg/mL | 100 µg/mL | > 256 µg/mL | > 256 µg/mL | – | – | – | – | – | – | – | – | –
3 | COc1ccc(Nc2nnnn2-c2cccc(Cl)c2)cc1 | > 256 µg/mL | > 256 µg/mL | > 256 µg/mL | – | > 256 µg/mL | > 256 µg/mL | > 256 µg/mL | > 256 µg/mL | > 256 µg/mL | – | > 256 µg/mL | > 256 µg/mL | 512 µg/mL | Non-Toxic | 124 µM | 32 | 128 µg/mL | 8 µg/mL | 8 µg/mL | 512 µg/mL | MIC [17]: 2 µg/mL; MIC (Mycobacterium avium): 64 µg/mL; IC50 (HaCaT [18]): 103 µM; Activity (HaCaT [19]): Non-Toxic; MIC (Mycobacterium kansasii): 512 µg/mL
4 | COc1ccc(-n2nnnc2Nc2cccc(F)c2)cc1 | 128 µg/mL (≈ 449 µM) | > 256 µg/mL | 32 µg/mL (≈ 112 µM) | – | > 256 µg/mL | 256 µg/mL (≈ 897 µM) | 128 µg/mL (≈ 449 µM) | > 256 µg/mL | > 256 µg/mL | – | 64 µg/mL (≈ 224 µM) | > 256 µg/mL | 256 µg/mL | Non-Toxic | 248 µM | 4 | 64 µg/mL | 8 µg/mL | 8 µg/mL | 512 µg/mL | MIC [17]: 16 µg/mL; MIC (Mycobacterium avium): 128 µg/mL; IC50 (HaCaT [18]): 127 µM; Activity (HaCaT [19]): Non-Toxic; MIC (Mycobacterium kansasii): 512 µg/mL

Source: ChEMBL document CHEMBL4680121, “Development of (4-methoxyphenyl)-1H-tetrazol-5-amine regioisomers as a new class of selective antitubercular agents” (Eur J Med Chem, 2020)
